From ChEMBL document CHEMBL1128303, “Novel non-nucleoside inhibitors of HIV-1 reverse transcriptase. 3. Dipyrido[2,3-b:2',3'-e]diazepinones” (J Med Chem, 1995) come the findings set out here.

The target of assay [1] is Human immunodeficiency virus type 1 reverse transcriptase (Human immunodeficiency virus 1, UniProt Q72547). The experiment in a line: In vitro for inhibition of HIV-1 reverse transcriptase.
Assay [2] has as its target Human immunodeficiency virus type 1 reverse transcriptase (Human immunodeficiency virus 1) (UniProt Q72547). The assay is described as follows: In vitro for inhibition of HIV-1 reverse transcriptase at 1 uM. In outline: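 Compounds were first screened as percent enzyme inhibition at a single 1 μM concentration. IC50 was not determined for compounds giving under 35% inhibition at 1 μM.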

As to `CN1C(=O)c2cccnc2N(C2CC2)c2ccc(Cl)nc21`, the IC50 (usually the concentration needed to halve the response being measured) in assay [1] was 1000 nM.

Compound `CN1C(=O)c2cccnc2N(C2CC2)c2cc(Cl)cnc21` had an IC50 in assay [1] of 760 nM.

In assay [1], `CCN1c2cccnc2N(C)C(=O)c2cc(N)cnc21` gave an IC50 of 280 nM.

In turn, `CCN1c2cc(Br)cnc2N(C)C(=O)c2cccnc21` showed an IC50 in assay [1] of 550 nM.

For `CCN1c2cc(Br)c(Br)nc2N(C)C(=O)c2cccnc21`, the inhibition (in general, the relative decrease from the control value, in per cent) in assay [2] was under 35%.

In assay [1], `CCN1c2ncc(Br)cc2C(=O)N(C)c2cccnc21` displayed a concentration for half-maximal inhibition (IC50) of 1300 nM.

`CCN1c2cccnc2N(C)C(=O)c2cc(Br)cnc21` yielded an inhibition in assay [2] of under 35%.

Consider `CCN1c2ncc(N)cc2C(=O)N(C)c2cccnc21`, for which the IC50 in assay [1] worked out at 130 nM.

On to `CCN1c2cccnc2N(C)C(=O)c2cccnc21`, for which the IC50 in assay [1] amounted to 1300 nM.

As for `CCN1c2ncccc2C(=O)N(C)c2nccc(C)c21`, in assay [2], the inhibition is under 35%.

Turning to `CCN1c2cc(C)c(C)nc2N(C)C(=O)c2cccnc21`, in assay [1], the midpoint of inhibition, the IC50, lay at 190 nM. This lies in the sub-micromolar range.

In the case of `CCN1c2cc(-c3cccc(N)c3)cnc2N(C)C(=O)c2cccnc21`, the inhibition in assay [2] is under 35%.

`CCN1c2ncccc2C(=O)N(C)c2cc([N+](=O)[O-])cnc21` gave an inhibition in assay [2] of under 35%.

As for `CCN1c2nc(C)ccc2C(=O)N(C)c2cccnc21`, in assay [1], half-maximal inhibition (IC50) required 1000 nM.

`CCN1c2cccnc2N(C)C(=O)c2ccc(C)nc21` registered an inhibition in assay [2] of under 35%.

As for `CN1C(=O)c2cccnc2N(C2CC2)c2ncc(Cl)cc21`, in assay [1], the half-inhibitory concentration (IC50) is 290 nM.

Regarding `CCN1c2cc(C)c(C)nc2N(C)C(=O)c2cc(N)cnc21`, the midpoint of inhibition in assay [1], the IC50, lay at 150 nM.

`CCN1c2ccc(C)nc2N(C)C(=O)c2cccnc21`: in assay [1], it took 1760 nM to reach half-maximal inhibition (IC50).

In assay [1], `CCN1c2ncccc2C(=O)N(C)c2ccc(-c3cccc(N)c3)nc21` registered a half-inhibitory concentration (IC50) of 70 nM. Compared with the last compound, the IC50 is about 25-fold lower.

As to `CCN1c2ccc([N+](=O)[O-])nc2N(C)C(=O)c2cccnc21`, the inhibition in assay [2] was under 35%.

`CN1C(=O)c2cccnc2N(C2CC2)c2nc(Cl)ccc21` displayed an IC50 in assay [1] of 90 nM.
